Reference: ChEMBL document CHEMBL1156845, “Spirocyclic ureas: orally bioavailable 11 beta-HSD1 inhibitors identified by computer-aided drug design” (Bioorg Med Chem Lett, 2010)

Assays:
[1] = target: T1, 11-beta-hydroxysteroid dehydrogenase 1 (Homo sapiens, UniProt P28845); assay: Inhibition of human recombinant 11beta-HSD1 expressed in CHO cells assessed as conversion of [3H]cortisone to [3H]cortisol by SPA; format: cell-based
[2] = target: T1, 11-beta-hydroxysteroid dehydrogenase 1; assay: Inhibition of 11beta-HSD1 in human adipocytes assessed as conversion of [3H]cortisone to [3H]cortisol after 2 hrs by SPA; format: cell-based
[3] = target: T2, 11-beta-hydroxysteroid dehydrogenase type 2 (Homo sapiens, UniProt P80365); assay: Inhibition of 11beta-HSD2
T2 sequence (P80365 whole entry): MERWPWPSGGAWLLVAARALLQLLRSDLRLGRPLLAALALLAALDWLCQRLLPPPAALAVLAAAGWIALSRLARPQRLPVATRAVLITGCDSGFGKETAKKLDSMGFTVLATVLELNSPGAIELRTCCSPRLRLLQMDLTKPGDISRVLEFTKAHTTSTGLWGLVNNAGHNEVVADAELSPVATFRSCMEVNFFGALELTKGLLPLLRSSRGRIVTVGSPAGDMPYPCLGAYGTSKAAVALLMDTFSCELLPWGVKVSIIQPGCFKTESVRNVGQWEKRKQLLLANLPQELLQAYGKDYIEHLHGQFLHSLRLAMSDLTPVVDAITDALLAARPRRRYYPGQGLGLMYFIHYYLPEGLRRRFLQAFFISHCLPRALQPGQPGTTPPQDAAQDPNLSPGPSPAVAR

[4] = AUC (infinity) in rat at 9.68 mg/kg, po and 1.9 mg/kg, iv; format: ADME, organism-based; settings: plasma
Procedure, shortened: (§1)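 PK after oral and IV dosing, with compounds given as sodium salts. Rat and mouse received 9.68 mg/kg PO and 1.9 mg/kg IV; cynomolgus monkey received 2 mg/kg PO and 1 mg/kg IV. AUC(inf) and t1/2 are the oral parameters, clearance is from the IV arm, and %F is oral bioavailability.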

[5] = Half life in rat at 9.68 mg/kg, po and 1.9 mg/kg, iv; format: ADME, organism-based; settings: in vivo; procedure, shortened: as §1
[6] = Clearance in rat at 1.9 mg/kg, iv; format: ADME, organism-based; set-up: dose 1.9 mg/kg, route intravenous; settings: in vivo; procedure, shortened: as §1
[7] = Oral bioavailability in rat at 9.68 mg/kg; format: ADME, organism-based; settings: in vivo; procedure, shortened: as §1
[8] = Drug level in mouse liver at 30 mg/kg, po after 4 hrs by LC-MS/MS analysis; format: ADME, organism-based; set-up: dose 30 mg/kg, route oral; settings: read-out: Drug uptake
Procedure, shortened: (§2)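 Mice (n = 3) were dosed PO at 30 mg/kg as a suspension in 0.5% methocellulose in PBS. Plasma, liver and adipose were harvested at 4 h and snap frozen. Thawed tissue was homogenized in 0.05 M BES, pH 7, and extracted into acetonitrile. Levels were measured by LC–MS/MS against standard curves made separately in each tissue matrix.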

[9] = Drug level in mouse adipose at 30 mg/kg, po after 4 hrs by LC-MS/MS analysis; format: ADME, organism-based; set-up: dose 30 mg/kg, route oral; settings: adipose tissue, read-out: Drug uptake; procedure, shortened: as §2
[10] = Drug level in mouse plasma at 30 mg/kg, po after 4 hrs by LC-MS/MS analysis; format: ADME, organism-based; set-up: dose 30 mg/kg, route oral; procedure, shortened: as §2
Cynomolgus monkey = assay: Inhibition of 11beta-HSD1 in cynomolgus monkey assessed as reduction of plasma cortisol concentration at 10 mg/kg, po administered 2 hrs before cortisone 21-acetate challenge measured every 30 mins for 6 hrs; format: functional, Macaca fascicularis; set-up: scale not given: the % may be the effect or the level left
Procedure, shortened: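 Cynomolgus monkeys (n = 5, crossover, 7-day washout) were given dexamethasone at t = −8 h to suppress endogenous cortisol. Vehicle or compound (10 mg/kg PO) followed at t = 0, then cortisone 21-acetate challenge (25 mg PO) at t = 2 h. Blood was sampled every 30 min for 6 h to measure plasma cortisol.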

[11] = Clearance in mouse at 1.9 mg/kg, iv; format: ADME, organism-based; set-up: dose 1.9 mg/kg, route intravenous; settings: in vivo; procedure, shortened: as §1
[12] = Oral bioavailability in mouse at 9.68 mg/kg; format: ADME, organism-based; settings: in vivo; procedure, shortened: as §1
[13] = AUC (infinity) in mouse at 9.68 mg/kg, po and 1.9 mg/kg, iv; format: ADME, organism-based; settings: plasma; procedure, shortened: as §1
[14] = Half life in mouse at 9.68 mg/kg, po and 1.9 mg/kg, iv; format: ADME, organism-based; settings: in vivo; procedure, shortened: as §1
[15] = AUC (infinity) in cynomolgus monkey at 2 mg/kg, po and 1 mg/kg, iv; format: ADME, organism-based, Macaca fascicularis; settings: plasma; procedure, shortened: as §1
[16] = Half life in cynomolgus monkey at 2 mg/kg, po and 1 mg/kg, iv; format: ADME, organism-based, Macaca fascicularis; settings: in vivo; procedure, shortened: as §1
[17] = Clearance in cynomolgus monkey at 1 mg/kg, iv; format: ADME, organism-based, Macaca fascicularis; set-up: dose 1 mg/kg, route intravenous; settings: in vivo; procedure, shortened: as §1
[18] = Oral bioavailability in cynomolgus monkey at 2 mg/kg; format: ADME, organism-based, Macaca fascicularis; settings: in vivo; procedure, shortened: as §1
Cytochrome P450 3A4 = Cytochrome P450 3A4 (Homo sapiens, UniProt P08684); assay: Inhibition of CYP3A4; format: ADME
Cytochrome P450 2C9 = Cytochrome P450 2C9 (Homo sapiens, UniProt P11712); assay: Inhibition of CYP2C9; format: ADME
Cytochrome P450 2D6 = Cytochrome P450 2D6 (Homo sapiens, UniProt P10635); assay: Inhibition of CYP2D6; format: ADME
[19] = Half life in human liver microsomes; format: ADME, Microsome

T1 sequence (P28845 whole entry): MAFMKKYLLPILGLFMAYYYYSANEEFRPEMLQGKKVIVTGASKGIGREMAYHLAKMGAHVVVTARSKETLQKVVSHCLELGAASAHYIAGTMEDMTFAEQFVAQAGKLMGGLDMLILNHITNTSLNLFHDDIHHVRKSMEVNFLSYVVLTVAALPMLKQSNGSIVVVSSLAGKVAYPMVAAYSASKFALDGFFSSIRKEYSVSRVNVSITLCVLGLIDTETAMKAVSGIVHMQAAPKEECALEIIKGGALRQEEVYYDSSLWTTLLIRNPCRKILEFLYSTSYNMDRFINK
Cytochrome P450 2C9, sequence (P11712 whole entry): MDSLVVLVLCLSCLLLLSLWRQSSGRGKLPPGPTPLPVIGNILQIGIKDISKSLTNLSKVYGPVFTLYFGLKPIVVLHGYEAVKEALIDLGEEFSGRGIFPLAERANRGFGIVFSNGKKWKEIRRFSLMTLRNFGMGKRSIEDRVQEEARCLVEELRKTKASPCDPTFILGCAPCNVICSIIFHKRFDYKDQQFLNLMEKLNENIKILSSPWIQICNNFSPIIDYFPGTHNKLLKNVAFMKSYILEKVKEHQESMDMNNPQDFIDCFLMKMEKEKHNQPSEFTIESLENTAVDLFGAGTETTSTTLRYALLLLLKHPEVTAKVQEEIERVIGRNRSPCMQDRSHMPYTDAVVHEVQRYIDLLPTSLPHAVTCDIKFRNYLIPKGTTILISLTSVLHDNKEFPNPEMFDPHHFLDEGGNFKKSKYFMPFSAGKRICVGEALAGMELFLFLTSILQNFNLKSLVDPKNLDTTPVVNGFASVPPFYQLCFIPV
Cytochrome P450 3A4, sequence (P08684 whole entry): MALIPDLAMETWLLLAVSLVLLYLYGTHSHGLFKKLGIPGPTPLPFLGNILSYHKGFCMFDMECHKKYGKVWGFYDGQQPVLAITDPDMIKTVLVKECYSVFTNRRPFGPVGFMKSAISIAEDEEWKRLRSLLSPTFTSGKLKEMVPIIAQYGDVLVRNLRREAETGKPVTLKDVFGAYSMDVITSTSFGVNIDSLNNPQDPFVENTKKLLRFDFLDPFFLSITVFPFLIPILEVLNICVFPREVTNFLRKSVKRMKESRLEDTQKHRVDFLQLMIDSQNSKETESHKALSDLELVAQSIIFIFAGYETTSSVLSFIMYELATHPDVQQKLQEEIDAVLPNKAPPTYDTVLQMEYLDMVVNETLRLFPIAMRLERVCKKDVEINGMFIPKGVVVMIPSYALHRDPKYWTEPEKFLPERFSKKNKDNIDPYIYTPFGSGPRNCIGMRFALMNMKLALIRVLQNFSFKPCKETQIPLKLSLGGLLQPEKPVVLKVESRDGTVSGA
Cytochrome P450 2D6, sequence (P10635 whole entry): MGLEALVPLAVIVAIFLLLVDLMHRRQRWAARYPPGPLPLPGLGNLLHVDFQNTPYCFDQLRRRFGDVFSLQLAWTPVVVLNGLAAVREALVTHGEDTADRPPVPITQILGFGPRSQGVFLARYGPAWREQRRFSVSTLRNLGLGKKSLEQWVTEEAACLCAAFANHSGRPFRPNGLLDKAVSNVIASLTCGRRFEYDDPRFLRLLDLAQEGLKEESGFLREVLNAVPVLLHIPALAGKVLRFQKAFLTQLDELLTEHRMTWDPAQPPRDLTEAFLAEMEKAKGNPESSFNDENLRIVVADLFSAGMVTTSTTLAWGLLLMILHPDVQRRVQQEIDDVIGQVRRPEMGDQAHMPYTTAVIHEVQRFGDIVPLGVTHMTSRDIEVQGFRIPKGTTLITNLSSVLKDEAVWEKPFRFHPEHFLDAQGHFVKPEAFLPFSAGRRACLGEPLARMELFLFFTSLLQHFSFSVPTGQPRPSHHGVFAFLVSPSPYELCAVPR

| IC50 [1] [nM] | IC50 [2] [nM] | IC50 [3] [nM] | Compound | also measured |
| --- | --- | --- | --- | --- |
| 7.6 | 18.3 | > 10000 | Cc1cccc2c1C1(CCN(C(=O)NC3C4CC5CC(C4)CC3C5)CC1)CC2CC(=O)O (stereo not drawn) | – |
| 2 | 7.5 | > 10000 | O=C(O)C[C@@H]1CC2(CCN(C(=O)NC3C4CC5CC(C4)CC3C5)CC2)c2c(Br)cccc21 (single isomer, unassigned) | – |
| 0.8 | 2.7 | – | O=C(NC1C2CC3CC(C2)CC1C3)N1CCC2(CCc3ccccc32)CC1 (stereo not drawn) | – |
| – | – | – | O=C(O)CC1CC2(CCN(C(=O)NC3C4CC5CC(C4)CC3C5)CC2)c2ccccc21 (stereo not drawn) | AUC(0-inf) [4]: 3530 ng·h/mL; half-life [5]: 2.87 h; clearance [6]: 47.1 mL/min/kg; bioavailability [7]: 94% |
| 1.7 | 18 | 9000 | O=C(NC1C2CC3CC(C2)CC1C3)N1CCC2(CC1)CC(CCO)c1cccc(Br)c12 (stereo not drawn) | – |
| 3.4 | 23.2 | > 10000 | O=C(O)CC1CC2(CCN(C(=O)NC3C4CC5CC(C4)CC3C5)CC2)c2ccc(Cl)cc21 (stereo not drawn) | – |
| 2.2 | 10.7 | > 10000 | O=C(O)CC1CC2(CCN(C(=O)NC3C4CC5CC(C4)CC3C5)CC2)c2c(Cl)cccc21 (stereo not drawn) | – |
| 1.1 | 2.5 | > 10000 | O=C(O)C[C@H]1CC2(CCN(C(=O)NC3C4CC5CC(C4)CC3C5)CC2)c2c(Br)cccc21 (stereo partly drawn) | concentration at 4 h [8]: 7070 ng/mL; concentration at 4 h [9]: 127 ng/mL; concentration at 4 h [10]: 393 ng/mL; Activity (Cynomolgus monkey): 80% |
| 1.6 | 5.3 | > 10000 | O=C(O)CC1CC2(CCN(C(=O)NC3C4CC5CC(C4)CC3C5)CC2)c2c(Br)cccc21 (stereo not drawn) | clearance [11]: 28.1 mL/min/kg; bioavailability [12]: 29%; AUC(0-inf) [4]: 5400 ng·h/mL; half-life [5]: 3.46 h; clearance [6]: 26.6 mL/min/kg; bioavailability [7]: 90%; AUC(0-inf) [13]: 1720 ng·h/mL; half-life [14]: 6.17 h; AUC(0-inf) [15]: 743 ng·h/mL; half-life [16]: 6.03 h; clearance [17]: 13.8 mL/min/kg; bioavailability [18]: 31%; concentration at 4 h [8]: 5130 ng/mL; concentration at 4 h [9]: 77 ng/mL; concentration at 4 h [10]: 442 ng/mL; IC50 (Cytochrome P450 3A4): > 15000 nM; IC50 (Cytochrome P450 2C9): > 15000 nM; IC50 (Cytochrome P450 2D6): > 15000 nM; half-life [19]: > 1 h |
| 68.6 | > 200 | – | O=C(O)C1CC2(CCN(C(=O)NC3C4CC5CC(C4)CC3C5)CC2)c2ccccc21 (stereo not drawn) | – |
| 0.5 | 0.9 | – | NC(=O)CC1CC2(CCN(C(=O)NC3C4CC5CC(C4)CC3C5)CC2)c2c(Br)cccc21 (stereo not drawn) | – |
| 8.9 | 22.5 | > 10000 | Cc1ccc2c(c1)C1(CCN(C(=O)NC3C4CC5CC(C4)CC3C5)CC1)CC2CC(=O)O (stereo not drawn) | – |
| 2 | 22.3 | > 10000 | CS(=O)(=O)NC(=O)CC1CC2(CCN(C(=O)NC3C4CC5CC(C4)CC3C5)CC2)c2c(Br)cccc21 (stereo not drawn) | – |
| 3.4 | 30.2 | > 10000 | O=C(O)CC1CC2(CCN(C(=O)NC3C4CC5CC(C4)CC3C5)CC2)c2cc(Cl)ccc21 (stereo not drawn) | – |
